Measurements from ChEMBL document CHEMBL4477254, “Synthesis and biological evaluation of some novel triazole hybrids of curcumin mimics and their selective anticancer activity against breast and prostate cancer cell lines” (Bioorg Med Chem Lett, 2016).

Tests used:
MCF7 = experiment: Cytotoxicity against human MCF7 cells assessed as decrease in cell viability after 24 hrs by MTT assay; format: functional, cell-based; settings: MCF7, 24 h
Procedure, shortened: (§1)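 Cell viability by MTT after 24 h compound exposure; curcumin as standard. IC50 in µM from three independent experiments, expressed as mean ± SE.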

MDA-MB-231 [1] = experiment: Cytotoxicity against human MDA-MB-231 cells assessed as decrease in cell viability after 24 hrs by MTT assay; format: functional, cell-based; settings: MDA-MB-231, 24 h; procedure, shortened: as §1
4T1 [2] = experiment: Cytotoxicity against mouse 4T1 cells assessed as decrease in cell viability after 24 hrs by MTT assay; format: functional, cell-based; settings: 4T1, 24 h; procedure, shortened: as §1
PC-3 [3] = experiment: Cytotoxicity against human PC3 cells assessed as decrease in cell viability after 24 hrs by MTT assay; format: functional, cell-based; settings: PC-3, 24 h; procedure, shortened: as §1
DU-145 [4] = experiment: Cytotoxicity against human DU145 cells assessed as decrease in cell viability after 24 hrs by MTT assay; format: functional, cell-based; settings: DU-145, 24 h; procedure, shortened: as §1
4T1 [5] = experiment: Potency index, ratio of curcumin IC50 to compound IC50 in mouse 4T1 cells; format: functional
Procedure, shortened: (§2)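 IC50 came from an MTT viability assay after 24 h compound exposure, with curcumin run as the standard. Values are mean ± SE of three independent experiments. The index is the curcumin IC50 divided by the compound IC50 in the same cell line.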

MDA-MB-231 [6] = experiment: Potency index, ratio of curcumin IC50 to compound IC50 in human MDA-MB-231 cells; format: functional; procedure, shortened: as §2
HEK293 = experiment: Cytotoxicity against human HEK293 cells assessed as decrease in cell viability after 24 hrs by MTT assay; format: cell-based; settings: HEK293, 24 h; procedure, shortened: as §1
DU-145 [7] = experiment: Potency index, ratio of curcumin IC50 to compound IC50 in human DU145 cells; format: functional; procedure, shortened: as §2
PC-3 [8] = experiment: Potency index, ratio of curcumin IC50 to compound IC50 in human PC3 cells; format: functional; procedure, shortened: as §2

Compound	IC50 (MCF7)	IC50 (MDA-MB-231 [1])	IC50 (4T1 [2])	IC50 (PC-3 [3])	IC50 (DU-145 [4])	Ratio IC50 (4T1 [5])	Ratio IC50 (MDA-MB-231 [6])	IC50 (HEK293)	Ratio IC50 (DU-145 [7])	Ratio IC50 (PC-3 [8])
O=C1/C(=C/c2ccccc2F)CN(C(=S)SCc2cn(Cc3ccccc3Cl)nn2)C/C1=C\c1ccccc1F	78.7 µM	100 µM	43.6 µM	> 80 µM	46.3 µM	<=9.3				
O=C1/C(=C/c2ccccc2F)CN(C(=S)SCc2cn(Cc3ccccc3F)nn2)C/C1=C\c1ccccc1F	51.6 µM	57.6 µM	30.7 µM	> 80 µM	> 80 µM	<=9.3	<=8.3			
Cc1ccc(/C=C2\CN(Cc3cn(Cc4cccc(Cl)c4)nn3)C/C(=C\c3ccc(C)cc3)C2=O)cc1	10 µM	9 µM	29.3 µM	29.3 µM	33.1 µM	<=9.3	<=8.3	73.5 µM	≤ 9.5	<=5.7
O=C1/C(=C/c2ccccc2F)CN(Cc2cn(Cc3cccc(Cl)c3)nn2)C/C1=C\c1ccccc1F	12 µM	12 µM	6.1 µM	6.8 µM	4.3 µM	<=9.3	<=8.3	33.1 µM	≤ 9.5	<=5.7
COC(=O)Nc1nc2cc(C(=O)c3cccs3)ccc2[nH]1 [NOCODAZOLE]	0.42 µM	1.1 µM	1.3 µM	2.5 µM	2.2 µM			5.1 µM		
COc1ccc(/C=C2\CN(C(=S)SCc3cn(Cc4cccc(Cl)c4)nn3)C/C(=C\c3ccc(OC)cc3)C2=O)cc1	32 µM	32 µM	69.7 µM	> 80 µM	> 80 µM		<=8.3	> 100 µM		
Cc1ccc(/C=C2\CN(C(=S)SCc3cn(Cc4ccccc4Cl)nn3)C/C(=C\c3ccc(C)cc3)C2=O)cc1	> 100 µM	93.2 µM	49.3 µM	> 80 µM	> 80 µM	<=9.3				
Cc1ccc(/C=C2\CN(Cc3cn(Cc4ccccc4Cl)nn3)C/C(=C\c3ccc(C)cc3)C2=O)cc1	66.7 µM	29 µM	23.2 µM	8.9 µM	10.5 µM	<=9.3	<=8.3	91.5 µM	≤ 9.5	<=5.7
COc1ccc(/C=C2\CN(C(=S)SCc3cn(Cc4ccc(F)cc4)nn3)C/C(=C\c3ccc(OC)cc3)C2=O)cc1	> 100 µM	> 100 µM	> 100 µM	45.6 µM	74.6 µM					
Cc1ccc(/C=C2\CN(C(=S)SCc3cn(Cc4cccc(Cl)c4)nn3)C/C(=C\c3ccc(C)cc3)C2=O)cc1	> 100 µM	83 µM	53.4 µM	> 80 µM	> 80 µM					
Cc1ccc(/C=C2\CN(C(=S)SCc3cn(Cc4ccc(F)cc4)nn3)C/C(=C\c3ccc(C)cc3)C2=O)cc1	81.6 µM	45.6 µM	29.3 µM	45.5 µM	38.8 µM	<=9.3	<=8.3		≤ 9.5	
O=C1/C(=C/c2ccccc2F)CN(Cc2cn(Cc3ccccc3F)nn2)C/C1=C\c1ccccc1F	6 µM	16 µM	6.5 µM	19.7 µM	10.6 µM	<=9.3	<=8.3	41.2 µM	≤ 9.5	<=5.7
Cc1ccc(/C=C2\CN(C(=S)SCc3cn(Cc4ccccc4F)nn3)C/C(=C\c3ccc(C)cc3)C2=O)cc1	> 100 µM	91.5 µM	28.4 µM	> 80 µM	80 µM	<=9.3				
COc1ccc(/C=C2\CN(Cc3cn(Cc4ccccc4Cl)nn3)C/C(=C\c3ccc(OC)cc3)C2=O)cc1	> 100 µM	> 100 µM	11.4 µM	36.3 µM	17.8 µM	<=9.3			≤ 9.5	<=5.7
COc1ccc(/C=C2\CN(Cc3cn(Cc4ccccc4F)nn3)C/C(=C\c3ccc(OC)cc3)C2=O)cc1	≥ 100 µM	67.2 µM	39.4 µM	39.9 µM	32.6 µM	<=9.3	<=8.3	> 100 µM	≤ 9.5	
COc1ccc(/C=C2\CN(C(=S)SCc3cn(Cc4ccccc4Cl)nn3)C/C(=C\c3ccc(OC)cc3)C2=O)cc1	> 100 µM	> 100 µM	> 100 µM	60.1 µM	> 80 µM					
COc1ccc(/C=C2\CN(Cc3cn(Cc4ccc(F)cc4)nn3)C/C(=C\c3ccc(OC)cc3)C2=O)cc1	> 100 µM	70.7 µM	49.3 µM	67.5 µM	59.4 µM	<=9.3	<=8.3			
COc1ccc(/C=C2\CN(Cc3cn(Cc4cccc(Cl)c4)nn3)C/C(=C\c3ccc(OC)cc3)C2=O)cc1	99 µM	98 µM	56.6 µM	32.5 µM	15.4 µM			> 100 µM	≤ 9.5	<=5.7
COc1cccc2c1C(=O)c1c(O)c3c(c(O)c1C2=O)C[C@@](O)(C(=O)CO)C[C@@H]3O[C@H]1C[C@H](N)[C@H](O)[C@H](C)O1 [DOXORUBICIN]		1.6 µM	0.99 µM		1.6 µM			7.2 µM		
O=c1[nH]cc(F)c(=O)[nH]1 [FLUOROURACIL]		19 µM	23 µM	13.3 µM	24.2 µM			40 µM		
O=C1/C(=C/c2ccccc2F)CN(C(=S)SCc2cn(Cc3ccc(F)cc3)nn2)C/C1=C\c1ccccc1F	56.9 µM	58.8 µM	9.9 µM	> 80 µM	35.7 µM	<=9.3	<=8.3	51.3 µM		
O=C1/C(=C/c2ccccc2F)CN(C(=S)SCc2cn(Cc3cccc(Cl)c3)nn2)C/C1=C\c1ccccc1F	> 100 µM	> 100 µM	> 100 µM	80 µM	> 80 µM					
Cc1ccc(/C=C2\CN(Cc3cn(Cc4ccc(F)cc4)nn3)C/C(=C\c3ccc(C)cc3)C2=O)cc1	29 µM	26.8 µM	57.2 µM	65.6 µM	49.7 µM		<=8.3			
COc1ccc(/C=C2\CN(C(=S)SCc3cn(Cc4ccccc4F)nn3)C/C(=C\c3ccc(OC)cc3)C2=O)cc1	79.4 µM	> 100 µM	49.9 µM	31.5 µM	54.5 µM					<=5.7
